In brackets after ≈: the same amount, converted by molar mass.
How the values were obtained:
Assay type in all cases: functional, cell-based
[1] = system: SK-OV-3; experiment: Cytotoxicity against human SKOV3 cells by SRB assay
Summary of the method: (§1)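 Standard sulforhodamine B assay on a panel of human tumour lines: A549 lung carcinoma, SK-OV-3 ovarian adenocarcinoma (from malignant ascites), SK-MEL-2 malignant melanoma (skin metastasis, thigh), XF-498 central nervous system tumour, and HCT 15 colon adenocarcinoma. Testing was done by an external pharmacology group.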

[2] = system: HCT-15; experiment: Cytotoxicity against human HCT15 cells by SRB assay; summary of the method: as §1
[3] = system: A549; experiment: Cytotoxicity against human A549 cells by SRB assay
[4] = system: SK-MEL-2; experiment: Cytotoxicity against human SK-MEL-2 cells by SRB assay; summary of the method: as §1
[5] = system: XF498; experiment: Cytotoxicity against human XF498 cells by SRB assay; summary of the method: as §1

Question: How did the IC50 [1] turn out when C[C@H]1CC[C@@]2(OC1)O[C@H]1C[C@H]3[C@@H]4CC[C@@H]5C[C@@H](O[C@@H]6O[C@H](CO)[C@@H](O)[C@H](O)[C@H]6O[C@@H]6O[C@@H](CO)[C@H](O)[C@H](O)[C@H]6O)CC[C@]5(C)[C@H]4CC[C@]3(C)[C@@]1(O)[C@@H]2C (relative stereo) [ASPAOLIGONIN A] was run?
Answer: 2.66 mg/L (≈ 3.51 µM)

Question: And the IC50 [2]?
Answer: 2.59 mg/L (≈ 3.42 µM)

Question: And the IC50 [3]?
Answer: 2.25 mg/L (≈ 2.97 µM)

Question: And the IC50 [4]?
Answer: 2.53 mg/L (≈ 3.34 µM)

Question: And the IC50 [5]?
Answer: 2.84 mg/L (≈ 3.75 µM)

Question: For C[C@H]1CC[C@@]2(OC1)O[C@H]1C[C@H]3[C@@H]4CC[C@@H]5C[C@@H](O[C@@H]6O[C@H](CO)[C@@H](O[C@@H]7O[C@@H](C)[C@H](O)[C@@H](O)[C@H]7O)[C@H](O)[C@H]6O[C@@H]6OC[C@@H](O)[C@H](O)[C@H]6O)CC[C@]5(C)[C@H]4CC[C@]3(C)[C@@]1(O)[C@@H]2C (relative stereo) [ASPAOLIGONIN B], which IC50 [1] is on record?
Answer: 2.73 mg/L (≈ 3.13 µM)

Question: And the IC50 [2]?
Answer: 2.57 mg/L (≈ 2.94 µM)

Question: What about the IC50 [3] of the same compound?
Answer: 2.55 mg/L (≈ 2.92 µM)

Question: And the IC50 [4]?
Answer: 2.59 mg/L (≈ 2.97 µM)

Question: And the IC50 [5]?
Answer: 2.51 mg/L (≈ 2.88 µM)

Question: For C[C@H]1CC[C@@]2(OC1)O[C@H]1C[C@H]3[C@@H]4CC[C@@H]5C[C@@H](O[C@@H]6O[C@H](CO)[C@@H](O)[C@H](O)[C@H]6O[C@@H]6O[C@@H](CO)[C@H](O)[C@H](O)[C@H]6O)CC[C@]5(C)[C@H]4CC[C@]3(C)[C@H]1[C@@H]2C (relative stereo) [ASPARANIN A], which IC50 [1] is on record?
Answer: 2.43 mg/L (≈ 3.28 µM)

Question: And the IC50 [2]?
Answer: 2.47 mg/L (≈ 3.33 µM)

Question: And the IC50 [3]?
Answer: 2.05 mg/L (≈ 2.77 µM)

Question: What about the IC50 [4] of the same compound?
Answer: 2.41 mg/L (≈ 3.25 µM)

Question: And the IC50 [5]?
Answer: 2.56 mg/L (≈ 3.46 µM)

Question: With COc1cccc2c1C(=O)c1c(O)c3c(c(O)c1C2=O)C[C@@](O)(C(=O)CO)C[C@@H]3O[C@H]1C[C@H](N)[C@H](O)[C@H](C)O1 [DOXORUBICIN] as the compound, how does the IC50 [1] read?
Answer: 0.18 mg/L (≈ 0.331 µM)

Question: And the IC50 [2]?
Answer: 0.08 mg/L (≈ 0.147 µM)

Question: And the IC50 [4]?
Answer: 0.03 mg/L (≈ 0.0552 µM)

Question: And the IC50 [5]?
Answer: 0.12 mg/L (≈ 0.221 µM)
